Laboratory results: ChEMBL document CHEMBL1139130, “New C-5 substituted pyrrolotriazine dual inhibitors of EGFR and HER2 protein tyrosine kinases” (Bioorg Med Chem Lett, 2007)
Each block holds one molecule with its values, some of them ahead of it.

What was measured:
[1] = target: T1, Receptor tyrosine-protein kinase erbB-2 (Homo sapiens, UniProt P04626); experiment: Inhibition of human recombinant cytoplasmic HER2 kinase expressed in Sf9 cells
[2] = target: Epidermal growth factor receptor (Homo sapiens, UniProt P00533)
Chain of Epidermal growth factor receptor (P00533 whole entry): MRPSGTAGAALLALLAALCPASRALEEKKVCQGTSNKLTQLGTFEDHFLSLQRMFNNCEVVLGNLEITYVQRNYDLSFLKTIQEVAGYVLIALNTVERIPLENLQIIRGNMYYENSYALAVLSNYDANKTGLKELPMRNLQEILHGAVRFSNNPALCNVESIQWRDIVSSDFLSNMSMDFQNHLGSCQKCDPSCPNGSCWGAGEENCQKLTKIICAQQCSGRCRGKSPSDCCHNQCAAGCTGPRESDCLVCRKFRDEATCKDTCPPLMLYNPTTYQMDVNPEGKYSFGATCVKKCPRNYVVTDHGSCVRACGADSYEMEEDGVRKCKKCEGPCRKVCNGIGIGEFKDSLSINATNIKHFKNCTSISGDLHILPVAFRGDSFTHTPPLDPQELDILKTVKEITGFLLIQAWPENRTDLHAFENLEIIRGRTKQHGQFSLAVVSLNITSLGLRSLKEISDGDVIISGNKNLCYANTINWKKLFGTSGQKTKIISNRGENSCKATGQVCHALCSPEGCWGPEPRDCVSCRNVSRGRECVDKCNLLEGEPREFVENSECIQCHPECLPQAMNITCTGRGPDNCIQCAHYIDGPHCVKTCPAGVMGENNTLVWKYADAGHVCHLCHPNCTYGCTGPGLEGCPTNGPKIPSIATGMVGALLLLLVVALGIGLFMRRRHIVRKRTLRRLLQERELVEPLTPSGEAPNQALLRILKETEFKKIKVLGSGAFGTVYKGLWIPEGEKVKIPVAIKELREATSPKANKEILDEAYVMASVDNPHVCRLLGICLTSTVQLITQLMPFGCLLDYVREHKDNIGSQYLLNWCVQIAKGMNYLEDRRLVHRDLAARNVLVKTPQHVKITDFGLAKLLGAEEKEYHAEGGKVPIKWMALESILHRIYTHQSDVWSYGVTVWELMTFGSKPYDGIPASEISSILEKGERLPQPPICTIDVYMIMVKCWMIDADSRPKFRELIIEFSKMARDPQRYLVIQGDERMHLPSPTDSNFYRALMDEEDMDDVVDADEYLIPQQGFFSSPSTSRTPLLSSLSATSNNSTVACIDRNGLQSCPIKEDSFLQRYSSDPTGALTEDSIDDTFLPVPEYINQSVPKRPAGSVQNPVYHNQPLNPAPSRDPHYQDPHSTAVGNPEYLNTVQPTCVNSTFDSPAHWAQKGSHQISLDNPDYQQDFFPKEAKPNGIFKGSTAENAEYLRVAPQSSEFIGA

NCI-N87 [3] = experiment: Antiproliferative activity against human N87 cells; format: functional, cell-based
A2780 = experiment: Antiproliferative activity against human A2780 cells; format: functional, cell-based
Liver = experiment: Metabolic stability in mouse liver microsomes assessed as rate of metabolism per mg protein at 3 uM after 10 mins; format: ADME, Microsome
Outline: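 Test compound at 3 µM incubated 10 min with mouse liver microsomes plus NADPH. Rate of metabolism expressed as nmol min⁻¹ mg protein⁻¹.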

HT-29 = experiment: Antiproliferative activity against human HT29 cells
[4] = target: T1, Receptor tyrosine-protein kinase erbB-2; experiment: Inhibition of HER2 phosphorylation in human N87 cells; format: cell-based; conditions: NCI-N87
Outline: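 N87 human gastric carcinoma cells, which overexpress EGFR and HER2, were exposed to a range of compound concentrations for 1 h. Cell lysates were then Western blotted with anti-phosphotyrosine and anti-HER2 antibodies to follow HER2 phosphorylation.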

[5] = target: Hepatocyte growth factor receptor (Homo sapiens, UniProt P08581); experiment: Inhibition of Met kinase
Chain of Hepatocyte growth factor receptor (P08581 whole entry): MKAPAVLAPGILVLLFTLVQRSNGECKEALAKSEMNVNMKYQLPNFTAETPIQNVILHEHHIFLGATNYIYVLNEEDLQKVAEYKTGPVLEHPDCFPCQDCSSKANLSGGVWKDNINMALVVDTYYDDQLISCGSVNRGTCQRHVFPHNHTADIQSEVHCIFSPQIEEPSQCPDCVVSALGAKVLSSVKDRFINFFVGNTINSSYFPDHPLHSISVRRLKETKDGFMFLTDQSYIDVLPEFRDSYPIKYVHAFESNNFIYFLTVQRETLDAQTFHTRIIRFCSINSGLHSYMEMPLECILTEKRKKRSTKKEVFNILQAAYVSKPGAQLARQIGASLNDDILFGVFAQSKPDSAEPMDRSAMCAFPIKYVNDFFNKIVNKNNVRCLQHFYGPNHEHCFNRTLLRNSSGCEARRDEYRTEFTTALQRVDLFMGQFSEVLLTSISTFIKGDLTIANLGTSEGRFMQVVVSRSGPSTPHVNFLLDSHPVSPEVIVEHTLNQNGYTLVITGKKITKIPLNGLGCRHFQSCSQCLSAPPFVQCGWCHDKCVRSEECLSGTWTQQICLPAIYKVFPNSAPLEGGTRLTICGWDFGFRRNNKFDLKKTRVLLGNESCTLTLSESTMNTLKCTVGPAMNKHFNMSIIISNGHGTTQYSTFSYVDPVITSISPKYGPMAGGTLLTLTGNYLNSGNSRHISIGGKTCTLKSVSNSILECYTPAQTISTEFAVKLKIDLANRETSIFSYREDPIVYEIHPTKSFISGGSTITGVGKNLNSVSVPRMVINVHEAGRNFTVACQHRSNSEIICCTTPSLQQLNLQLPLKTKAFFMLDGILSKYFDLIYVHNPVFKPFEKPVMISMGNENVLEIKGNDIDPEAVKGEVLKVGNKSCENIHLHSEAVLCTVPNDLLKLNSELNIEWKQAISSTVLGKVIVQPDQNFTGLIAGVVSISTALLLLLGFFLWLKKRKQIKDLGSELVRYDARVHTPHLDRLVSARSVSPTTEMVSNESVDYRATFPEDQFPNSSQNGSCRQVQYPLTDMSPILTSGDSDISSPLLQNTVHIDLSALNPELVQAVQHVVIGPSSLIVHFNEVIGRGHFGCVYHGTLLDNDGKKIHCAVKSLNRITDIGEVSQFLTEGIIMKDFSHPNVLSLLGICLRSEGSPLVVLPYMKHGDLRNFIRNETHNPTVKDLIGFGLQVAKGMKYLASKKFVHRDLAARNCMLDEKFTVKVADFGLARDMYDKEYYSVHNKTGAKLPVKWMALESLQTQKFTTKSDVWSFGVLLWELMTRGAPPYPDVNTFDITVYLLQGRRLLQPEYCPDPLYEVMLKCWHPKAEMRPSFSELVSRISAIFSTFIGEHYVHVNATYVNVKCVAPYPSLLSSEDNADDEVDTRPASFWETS
Outline: (§1)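 Kinase panel values are IC50s reported as the mean of at least three determinations, with variability around the mean under 15%.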

[6] = target: Tyrosine-protein kinase Lck (Homo sapiens, UniProt P06239); experiment: Inhibition of LCK kinase
Chain of Tyrosine-protein kinase Lck (P06239 whole entry): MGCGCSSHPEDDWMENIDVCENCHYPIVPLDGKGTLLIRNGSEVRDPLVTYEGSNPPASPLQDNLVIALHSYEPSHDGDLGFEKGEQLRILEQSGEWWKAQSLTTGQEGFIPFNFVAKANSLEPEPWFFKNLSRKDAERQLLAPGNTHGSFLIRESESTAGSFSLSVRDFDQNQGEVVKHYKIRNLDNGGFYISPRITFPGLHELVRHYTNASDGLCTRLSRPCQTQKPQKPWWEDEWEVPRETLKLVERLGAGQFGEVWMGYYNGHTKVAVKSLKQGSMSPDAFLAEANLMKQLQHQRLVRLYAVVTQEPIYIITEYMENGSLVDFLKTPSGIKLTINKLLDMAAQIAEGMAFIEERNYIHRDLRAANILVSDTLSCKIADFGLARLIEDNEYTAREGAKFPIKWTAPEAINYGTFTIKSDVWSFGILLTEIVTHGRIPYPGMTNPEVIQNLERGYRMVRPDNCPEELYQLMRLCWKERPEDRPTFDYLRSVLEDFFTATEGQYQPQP
Outline: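 IC50 is the mean of at least three determinations, with variability around the mean below 15%.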

[7] = target: Vascular endothelial growth factor receptor 2 (Homo sapiens, UniProt P35968); experiment: Inhibition of VEGFR2; outline: as §1
MAP kinase p38 = MAP kinase p38 (Homo sapiens, UniProt O15264+Q15759+Q16539+P53778); experiment: Inhibition of p38 kinase; format: protein assay; outline: as §1
[8] = Inhibition of PKA; design: species or system Homo sapiens
Outline: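 IC50 values are means of at least three determinations, with variability around the mean under 15%.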

[9] = Antitumor activity against human GEO cells xenografted athymic mouse at 30 mg/kg, sc QD for 21 days; format: functional; conditions: po, 504 h, read-out: TGI, in the assay text read “po QD” for “sc QD”
Outline: (§2)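 Tumor cells were implanted subcutaneously in athymic mice and staged to about 100 mg before dosing, with drug given orally. […] Probability was assessed for median tumor weight at the end of treatment.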

[10] = Antitumor activity against human GEO cells xenografted athymic mouse at 60 mg/kg, sc QD for 21 days; format: functional; conditions: po, 504 h, read-out: TGI, in the assay text read “po QD” for “sc QD”; outline: as §2
[11] = Antitumor activity against human GEO cells xenografted athymic mouse at 120 mg/kg, sc QD for 21 days; format: functional; conditions: po, 504 h, read-out: TGI, in the assay text read “po QD” for “sc QD”; outline: as §2
[12] = Antitumor activity against human GEO cells xenografted athymic mouse at 240 mg/kg, sc QD for 21 days; format: functional; conditions: po, 504 h, read-out: TGI, in the assay text read “po QD” for “sc QD”; outline: as §2
NCI-N87 [13] = experiment: Antitumor activity against human N87 cells xenografted athymic mouse at 30 mg/kg, sc QD for 14 days; format: functional; conditions: NCI-N87, po, 336 h, read-out: TGI, in the assay text read “po QD” for “sc QD”; outline: as §2
NCI-N87 [14] = experiment: Antitumor activity against human N87 cells xenografted athymic mouse at 60 mg/kg, sc QD for 14 days; format: functional; conditions: NCI-N87, po, 336 h, read-out: TGI, in the assay text read “po QD” for “sc QD”; outline: as §2
NCI-N87 [15] = experiment: Antitumor activity against human N87 cells xenografted athymic mouse at 120 mg/kg, sc QD for 14 days; format: functional; conditions: NCI-N87, po, 336 h, read-out: TGI, in the assay text read “po QD” for “sc QD”; outline: as §2
NCI-N87 [16] = experiment: Antitumor activity against human N87 cells xenografted athymic mouse at 240 mg/kg, sc QD for 14 days; format: functional; conditions: NCI-N87, po, 336 h, read-out: TGI, in the assay text read “po QD” for “sc QD”; outline: as §2
[17] = Permeability across Caco-2 cell membrane; format: ADME, cell-based; conditions: human, read-out: permeability
[18] = Fraction unbound (%) ligand in mouse serum at 10 uM by equilibrium dialysis; format: ADME, cell-free, Plasma
Mus musculus [19] = experiment: AUC in BALB/C mouse at 50 mg/kg, po after 4 hrs; format: ADME, organism-based, Plasma; design: time < 4 hr, dose 50 mg/kg, route oral; conditions: in vivo
Outline: (§3)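 Single oral 50 mg/kg dose in male Balb/C mice. AUC taken over 4 h, and plasma concentration measured at 4 h.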

[20] = Plasma concentration in BALB/C mouse at 50 mg/kg, po after 4 hrs; format: ADME, organism-based; design: dose 50 mg/kg, route oral; outline: as §3
Mus musculus [21] = experiment: Toxicity in mouse at 240 mg/kg, po; conditions: in vivo
Mus musculus [22] = experiment: Toxicity in mouse assessed as wieght loss at 240 mg/kg, po; conditions: in vivo

T1 sequence (P04626 whole entry): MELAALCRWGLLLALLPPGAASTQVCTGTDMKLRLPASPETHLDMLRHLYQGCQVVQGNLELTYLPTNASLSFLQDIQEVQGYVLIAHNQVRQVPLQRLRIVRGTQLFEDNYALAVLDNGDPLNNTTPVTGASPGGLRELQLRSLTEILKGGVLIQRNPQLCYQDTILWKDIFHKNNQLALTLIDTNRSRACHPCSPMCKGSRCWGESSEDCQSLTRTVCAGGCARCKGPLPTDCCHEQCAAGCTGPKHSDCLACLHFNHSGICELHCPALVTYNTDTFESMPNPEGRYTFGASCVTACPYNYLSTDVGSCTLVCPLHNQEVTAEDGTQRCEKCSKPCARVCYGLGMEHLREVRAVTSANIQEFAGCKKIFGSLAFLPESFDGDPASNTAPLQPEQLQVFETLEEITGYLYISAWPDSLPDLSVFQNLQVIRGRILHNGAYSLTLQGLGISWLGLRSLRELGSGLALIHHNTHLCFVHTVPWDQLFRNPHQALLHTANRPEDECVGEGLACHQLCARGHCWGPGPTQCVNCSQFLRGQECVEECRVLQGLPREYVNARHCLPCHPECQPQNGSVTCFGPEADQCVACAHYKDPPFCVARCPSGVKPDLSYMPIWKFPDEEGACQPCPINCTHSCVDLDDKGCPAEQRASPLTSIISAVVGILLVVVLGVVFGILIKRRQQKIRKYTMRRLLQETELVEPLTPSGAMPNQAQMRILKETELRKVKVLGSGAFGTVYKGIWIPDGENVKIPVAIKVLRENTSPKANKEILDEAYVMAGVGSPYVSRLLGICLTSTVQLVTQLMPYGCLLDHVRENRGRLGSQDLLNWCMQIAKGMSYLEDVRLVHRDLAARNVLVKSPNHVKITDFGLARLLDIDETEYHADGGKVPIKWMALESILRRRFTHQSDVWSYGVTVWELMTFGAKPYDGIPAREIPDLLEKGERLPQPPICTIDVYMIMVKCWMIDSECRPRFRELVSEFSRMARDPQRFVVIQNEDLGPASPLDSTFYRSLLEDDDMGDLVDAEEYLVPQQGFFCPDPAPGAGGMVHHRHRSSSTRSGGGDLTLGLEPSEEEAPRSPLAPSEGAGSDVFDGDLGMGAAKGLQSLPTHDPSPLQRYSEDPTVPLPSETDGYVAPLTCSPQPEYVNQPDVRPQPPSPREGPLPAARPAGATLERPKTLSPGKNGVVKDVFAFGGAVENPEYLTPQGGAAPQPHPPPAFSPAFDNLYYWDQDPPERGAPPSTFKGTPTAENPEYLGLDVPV

SMILES: Cc1ccn2ncnc(Nc3ccc4c(cnn4Cc4cccnc4)c3)c12
IC50 [1]: 250 nM
IC50 [2]: 1800 nM

SMILES: COC(=O)COCc1ccn2ncnc(Nc3ccc4c(cnn4Cc4cccc(F)c4)c3)c12
IC50 [1]: 280 nM
IC50 (NCI-N87 [3]): 1700 nM
IC50 [2]: 460 nM

SMILES: Cc1ccn2ncnc(Nc3ccc4c(cnn4Cc4ccccn4)c3)c12
IC50 [1]: 310 nM
IC50 [2]: 200 nM

SMILES: Fc1cccc(Cn2ncc3cc(Nc4ncnn5ccc(COC[C@H]6CNCCO6)c45)ccc32)c1
IC50 [1]: 60 nM
IC50 (A2780): > 10000 nM
IC50 (NCI-N87 [3]): 130 nM
IC50 [2]: 83 nM

SMILES: Cc1ccn2ncnc(Nc3ccc4[nH]ncc4c3)c12
IC50 [1]: > 1000 nM
IC50 [2]: 210 nM

SMILES: Cc1ccn2ncnc(Nc3ccc(OCc4cccc(F)c4)c(Cl)c3)c12
IC50 [1]: 430 nM
IC50 [2]: 250 nM

SMILES: NCCCOCc1ccn2ncnc(Nc3ccc4c(cnn4Cc4cccc(F)c4)c3)c12
IC50 [1]: 60 nM
IC50 (A2780): 7400 nM
Stability (Liver): 0.01 nmol/min/mg
IC50 (NCI-N87 [3]): 640 nM
IC50 [2]: 64 nM

SMILES: OCc1ccn2ncnc(Nc3ccc4c(cnn4Cc4cccc(F)c4)c3)c12
IC50 [1]: 110 nM
IC50 (HT-29): > 10000 nM
IC50 (NCI-N87 [3]): 7400 nM
IC50 [2]: 120 nM

SMILES: COCCOCc1ccn2ncnc(Nc3ccc4c(cnn4Cc4cccc(F)c4)c3)c12
IC50 [1]: 420 nM

SMILES: Cc1ccn2ncnc(Nc3ccc4c(cnn4Cc4cccc(F)c4)c3)c12
IC50 [1]: 88 nM
IC50 (HT-29): > 10000 nM
Stability (Liver): 0.14 nmol/min/mg
IC50 (NCI-N87 [3]): 380 nM
IC50 [2]: 81 nM

SMILES: Fc1cccc(COc2ccc(Nc3ncnn4ccc(COC[C@@H]5CNCCO5)c34)cc2Cl)c1
IC50 (NCI-N87 [3]): 610 nM

SMILES: Fc1cccc(Cn2ncc3cc(Nc4ncnn5ccc(COC[C@H]6CCCNC6)c45)ccc32)c1
IC50 [1]: 170 nM
IC50 (A2780): 7400 nM
IC50 (NCI-N87 [3]): 980 nM
IC50 [2]: 190 nM

SMILES: NC(=O)COCc1ccn2ncnc(Nc3ccc4c(cnn4Cc4cccc(F)c4)c3)c12
IC50 [1]: 110 nM
IC50 (A2780): > 10000 nM
IC50 (NCI-N87 [3]): 1700 nM
IC50 [2]: 140 nM

SMILES: C[C@H](c1cccc(F)c1)n1ncc2cc(Nc3ncnn4ccc(COC[C@@H]5CNCCO5)c34)ccc21
IC50 [1]: 41 nM
IC50 (NCI-N87 [3]): 130 nM
IC50 [2]: 68 nM

SMILES: C[C@@H](c1cccc(F)c1)n1ncc2cc(Nc3ncnn4ccc(COC[C@@H]5CNCCO5)c34)ccc21
IC50 [1]: 510 nM
IC50 [2]: 400 nM

Further lines, with some results ahead:

IC50 [1]: > 1000 nM
SMILES: Cc1ccn2ncnc(Nc3ccc(F)c(Cl)c3)c12

IC50 [1]: 110 nM
IC50 [2]: 86 nM
SMILES: Cc1ccn2ncnc(Nc3ccc4c(cnn4Cc4ccccc4)c3)c12

IC50 (A2780): 8300 nM
SMILES: NCCOCc1ccn2ncnc(Nc3ccc4c(cnn4Cc4cccc(F)c4)c3)c12
IC50 (NCI-N87 [3]): 1700 nM

IC50 [1]: 590 nM
IC50 (A2780): > 10000 nM
IC50 [2]: 640 nM
SMILES: Fc1cccc(Cn2ncc3cc(Nc4ncnn5ccc(COC[C@@H]6COCCN6)c45)ccc32)c1
IC50 (NCI-N87 [3]): 3000 nM

IC50 [1]: 250 nM
IC50 [2]: 430 nM
SMILES: COc1cn2ncnc(Nc3ccc4c(cnn4Cc4cccc(F)c4)c3)c2c1COC[C@@H]1CNCCO1
IC50 (NCI-N87 [3]): 3400 nM

IC50 [1]: 560 nM
Stability (Liver): 0.12 nmol/min/mg
IC50 [2]: 620 nM
SMILES: CN(C)CCCOCc1ccn2ncnc(Nc3ccc4c(cnn4Cc4cccc(F)c4)c3)c12

IC50 [1]: 130 nM
IC50 [2]: 120 nM
SMILES: C[C@H](c1ccccc1)n1ncc2cc(Nc3ncnn4ccc(COC[C@@H]5CNCCO5)c34)ccc21
IC50 (NCI-N87 [3]): 660 nM

IC50 [1]: 120 nM
IC50 (A2780): 4900 nM
IC50 [2]: 130 nM
SMILES: Fc1cccc(Cn2ncc3cc(Nc4ncnn5ccc(COCC6CCNCC6)c45)ccc32)c1
IC50 (NCI-N87 [3]): 720 nM

IC50 [1]: 140 nM
IC50 (A2780): > 10000 nM
IC50 [2]: 210 nM
SMILES: Fc1cccc(Cn2ncc3cc(Nc4ncnn5ccc(COCC6CNCCOC6)c45)ccc32)c1 (stereo not drawn)
IC50 (NCI-N87 [3]): 2000 nM

IC50 [1]: 55 nM
IC50 (A2780): 8700 nM
Stability (Liver): 0.07 nmol/min/mg
Activity [4]: Dose-dependent effect
IC50 [5]: 6500 nM
IC50 [6]: > 5000 nM
IC50 [7]: > 10000 nM
IC50 (MAP kinase p38): > 50000 nM
IC50 [8]: > 50000 nM
Papp [17]: 6.4 ×10⁻⁶ cm/s
fraction unbound at 10 µM [18]: 0.026
AUC (Mus musculus [19]): 29 µM·h
concentration at 4 h [20]: 5.8 µM
IC50 [2]: 61 nM
SMILES: Fc1cccc(Cn2ncc3cc(Nc4ncnn5ccc(COC[C@@H]6CNCCO6)c45)ccc32)c1
inhibition in vivo at 30 mg/kg [9]: 21%
inhibition in vivo at 60 mg/kg [10]: 55%
inhibition in vivo at 120 mg/kg [11]: 71%
inhibition in vivo at 240 mg/kg [12]: 91%
inhibition in vivo at 30 mg/kg (NCI-N87 [13]): 28%
inhibition in vivo at 60 mg/kg (NCI-N87 [14]): 51%
inhibition in vivo at 120 mg/kg (NCI-N87 [15]): 70%
inhibition in vivo at 240 mg/kg (NCI-N87 [16]): 111%
IC50 (NCI-N87 [3]): 83 nM
Activity (Mus musculus [21]): Non-toxic
Activity (Mus musculus [22]): Non-toxic

IC50 [1]: 130 nM
IC50 [2]: 160 nM
SMILES: NCCCCOCc1ccn2ncnc(Nc3ccc4c(cnn4Cc4cccc(F)c4)c3)c12

IC50 [1]: 70 nM
IC50 (A2780): 6000 nM
Stability (Liver): 0.02 nmol/min/mg
IC50 [2]: 73 nM
SMILES: Fc1cccc(Cn2ncc3cc(Nc4ncnn5ccc(COC6CCNCC6)c45)ccc32)c1
IC50 (NCI-N87 [3]): 330 nM

IC50 [1]: 410 nM
IC50 [2]: 810 nM
SMILES: c1cncc(Cn2ncc3cc(Nc4ncnn5ccc(COC[C@@H]6CNCCO6)c45)ccc32)c1
IC50 (NCI-N87 [3]): 550 nM

IC50 [1]: 380 nM
IC50 [2]: 500 nM
SMILES: c1ccc(Cn2ncc3cc(Nc4ncnn5ccc(COC[C@@H]6CNCCO6)c45)ccc32)nc1
IC50 (NCI-N87 [3]): 240 nM

IC50 [1]: 18 nM
IC50 (A2780): > 10000 nM
IC50 [2]: 30 nM
SMILES: O=C(O)COCc1ccn2ncnc(Nc3ccc4c(cnn4Cc4cccc(F)c4)c3)c12
IC50 (NCI-N87 [3]): > 10000 nM

IC50 [1]: 420 nM
Stability (Liver): 0.24 nmol/min/mg
IC50 [2]: 340 nM
SMILES: COCc1ccn2ncnc(Nc3ccc4c(cnn4Cc4cccc(F)c4)c3)c12

IC50 [1]: 850 nM
IC50 [2]: 690 nM
SMILES: C[C@@H](c1ccccc1)n1ncc2cc(Nc3ncnn4ccc(COC[C@@H]5CNCCO5)c34)ccc21
IC50 (NCI-N87 [3]): 2200 nM
